# Data as given in ChEMBL document CHEMBL4425095, “Novel Cephalosporins Selectively Active on Nonreplicating Mycobacterium tuberculosis” (J Med Chem, 2016).
# What was measured:
# Assay type in all cases: functional
# [1] = test system: Mycobacterium tuberculosis; test: Antimycobacterial activity against non-replicating Mycobacterium tuberculosis mc2 6220 harboring panCD/lysA deletion mutant incubated for 7 days measured at OD580 = 0.1 by two-fold serial dilution method
# How it was run: (§1)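 M. tuberculosis mc26220 washed twice in PBS-tyloxapol and resuspended in Sauton's-based nonreplicating medium (pH 5.0, butyrate 0.05%, BSA, tyloxapol, lysine, pantothenate, 0.5 mM NaNO2). Incubated at 1% O2, 5% CO2 with 2-fold serially diluted compound from DMSO. After 3 days, diluted 5-fold in fresh replicating medium for outgrowth at 20% O2. Reported as MIC90.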
# [2] = test system: Mycobacterium tuberculosis; test: Antimycobacterial activity against replicating Mycobacterium tuberculosis mc2 6220 harboring panCD/lysA deletion mutant by two-fold serial dilution method
# How it was run: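 M. tuberculosis mc26220 in replicating medium supplemented with glycerol (final 0.5%), OADC, casamino acids 0.05%, lysine 240 μg/mL and pantothenate 24 μg/mL. Exposed to 2-fold serially diluted compound from DMSO. OD580 read after 7 days at 20% O2, 5% CO2. Reported as MIC90.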
# [3] = test system: Mycobacterium tuberculosis; test: Antimycobacterial activity against non-replicating Mycobacterium tuberculosis mc2 6220 harboring panCD/lysA deletion mutant incubated for 7 days measured at OD580 = 0.01 by two-fold serial dilution method; how it was run: as §1
Compound,MIC90 [1] [µg/mL],MIC90 [2] [µg/mL],MIC90 [3] [µg/mL]
CC1=C(c2nc(C)no2)N2C(=O)[C@@H](NC(=O)Cc3ccc(Cl)cc3)[C@H]2SC1,1.13,>100,
CC1=C(c2nc(C)no2)N2C(=O)[C@@H](NC(=O)Cc3ccccc3)[C@H]2SC1,1.61,>100,
CC1=C(c2nc(C)no2)N2C(=O)[C@@H](NC(=O)Cc3ccc(C)cc3)[C@H]2SC1,1.75,>100,
CCSC(=O)N[C@@H]1C(=O)N2C(c3nc(C)no3)=C(C)CS[C@H]12,1.84,>100,
CC1=C(c2nc(C)no2)N2C(=O)[C@@H](NC(=O)OC(C)(C)C)[C@H]2SC1,9.16,>100,5.3
CCCc1noc(C2=C(C)CS[C@@H]3[C@H](NC(=O)Cc4ccc(OC)cc4)C(=O)N23)n1,0.77,>100,
CCOC(=O)C1=C(C)CS[C@@H]2[C@H](NC(=O)CCc3ccccc3)C(=O)N12,1.15,>100,0.47
COC[C@H]1C(C)=CS[C@@H]2[C@H](NC(=O)COc3ccccc3)C(=O)N21,>34.84,>87.82,>34.84
CC(=O)OCC1=C(C(=O)O)N2C(=O)[C@@H](NC(=O)Cc3cccs3)[C@H]2SC1 [CEPHALOTHIN],>100,>100,95.53
CCCOC(=O)C1=C(C)CS[C@@H]2[C@H](NC(=O)CCc3ccc(OC)cc3)C(=O)N12,<0.2,>100,<0.2
CC1=C(C(=O)O)N2C(=O)[C@@H](NC(=O)Cc3ccc(Cl)cc3)[C@H]2SC1,>36.68,81.38,>36.68
CC1=C(C(=O)O/N=C(\C)N)N2C(=O)[C@@H](NC(=O)COc3ccccc3)[C@H]2SC1,8.12,>100,5.6
COC(=O)C1=C(C)CS[C@@H]2[C@H](NC(=O)COc3ccc(OC)cc3)C(=O)N12,4.28,>100,2.01
CCCN(O)C(=O)C1=C(C)CS[C@@H]2[C@H](NC(=O)COc3ccccc3)C(=O)N12,>40.55,>100,>40.55
C#CCNC(=O)C1=C(C)CS[C@@H]2[C@H](NC(=O)COc3ccccc3)C(=O)N12,>38.54,>100,>38.54
CC1=C(C(=O)O)N2C(=O)[C@@H](NC(=O)c3ccc(Cl)cc3)[C@H]2SC1,>35.28,>100,>35.28
CCOC(=O)C1=C(C)CS[C@@H]2[C@H](NC(=O)COc3ccc(OC)cc3)C(=O)N12,0.89,47.1,0.53
COC(=O)C1=C(C)CS[C@@H]2[C@H](NC(=O)COc3ccccc3)C(=O)N12,2.93,>100,2.07
COC(=O)C1=C(C)CS[C@@H]2[C@H](NC(=O)[C@H](N)c3ccccc3)C(=O)N12,61.78,>100,
CCCCOC(=O)C1=C(C)CS[C@@H]2[C@H](NC(=O)COc3ccc(OC)cc3)C(=O)N12,1.12,>100,0.71

Compound,MIC90 [1] [µg/mL],MIC90 [2] [µg/mL],MIC90 [3] [µg/mL]
COc1ccc(CCC(=O)N[C@@H]2C(=O)N3C(C(=O)OC4CCCC4)=C(C)CS[C@H]23)cc1,0.96,44.33,0.84
CC1=C(c2nc(C)no2)N2C(=O)[C@@H](NC(=O)Cc3ccc(Cl)c(Cl)c3)[C@H]2SC1,0.28,>100,
CCCc1noc(C2=C(C)CS[C@@H]3[C@H](NC(=O)CCc4ccc(OC)cc4)C(=O)N23)n1,0.67,>100,0.37
CCCOC(=O)C1C(C)=CS[C@@H]2[C@H](NC(=O)CCc3ccc(OC)cc3)C(=O)N12 (stereo not given in full),<0.23,49.5,0.21
COc1ccc(CCC(=O)N[C@@H]2C(=O)N3C(C(=O)O)=C(C)CS[C@H]23)cc1,>37.64,>100,>37.64
CCCc1noc(C2=C(C)CS[C@@H]3[C@H](NC(=O)COc4ccc(Cl)cc4)C(=O)N23)n1,3.87,>100,1.36
CCCOC(=O)C1=C(C)CS[C@@H]2[C@H](NC(=O)COc3ccc(OC)cc3)C(=O)N12,0.81,>100,0.39
CCOC(=O)C1=C(C)CS[C@@H]2[C@H](NC(=O)COc3ccccc3)C(=O)N12,1.71,57.85,0.66
CC1=C(c2nc(C)no2)N2C(=O)[C@@H](NC(=O)COc3ccccc3)[C@H]2SC1,1.85,>100,0.88
CC1=C(c2nc(C)no2)N2C(=O)[C@@H](NC(=O)COc3ccc(Cl)cc3)[C@H]2SC1,1.72,>100,1.2
CCCCOC(=O)C1=C(C)CS[C@@H]2[C@H](NC(=O)COc3ccc(Cl)cc3)C(=O)N12,1.01,>100,0.43
COc1ccc(CCC(=O)N[C@@H]2C(=O)N3C(c4nc(C)no4)=C(C)CS[C@H]23)cc1,1.68,>100,1.13
CC1=C(c2nc(C)no2)N2C(=O)[C@@H](NC(=O)OCC(Cl)(Cl)Cl)[C@H]2SC1,0.92,>100,0.46
CCCc1noc(C2=C(C)CS[C@@H]3[C@H](NC(=O)Cc4ccc(C)cc4)C(=O)N23)n1,0.64,>100,
CCCc1noc(C2=C(C)CS[C@@H]3[C@H](NC(=O)Cc4ccccc4)C(=O)N23)n1,1.04,>100,
COc1ccc(CC(=O)N[C@@H]2C(=O)N3C(c4nc(C)no4)=C(C)CS[C@H]23)cc1,3.25,>100,
CC1=C(c2nc(C)no2)N2C(=O)[C@@H](NC(=O)[C@H](N)c3ccccc3)[C@H]2SC1,44.05,>100,
CC1=C(c2nc(C)no2)N2C(=O)[C@@H](NC(=O)OCC(C)(C)C)[C@H]2SC1,1.03,>100,
CCCOC(=O)C1=C(C)CS[C@@H]2[C@H](NC(=O)[C@H](N)c3ccccc3)C(=O)N12,15.46,>100,
CCCc1noc(C2=C(C)CS[C@@H]3[C@H](NC(=O)CCc4ccc(Cl)cc4)C(=O)N23)n1,,>100,
